The target in series [1] is T1, Voltage-dependent T-type calcium channel subunit alpha-1G (Homo sapiens, UniProt O43497). Description: Inhibition of T-type calcium channel alpha1G expressed in human HEK293 cells assessed as inhibition of KCl-induced increase in calcium level at 10 uM after 60 mins by FDSS6000 assay.
In series [2] the target is T1, Voltage-dependent T-type calcium channel subunit alpha-1G. Description: Inhibition of T-type calcium channel alpha1G expressed in human HEK293 cells assessed as inhibition of peak currents by whole-cell patch-clamp method. Format: cell-based. In short, it runs like this:
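Whole-cell recording of α1G T-type Ca²⁺ currents, evoked every 15 s by a 50 ms depolarizing step from −100 mV to −30 mV. Peak-current inhibition was measured across compound concentrations. IC50 was obtained by fitting raw data to dose–response curves.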
In general terms: The patch-clamp technique gives a direct electrical read-out from membranes.

The target of series [3] is Voltage-dependent N-type calcium channel subunit alpha-1B (Homo sapiens, UniProt Q00975). Description: Inhibition of N-type calcium channel Alpha-1B.
Series [4] deals with Voltage-gated inwardly rectifying potassium channel KCNH2 (Homo sapiens, UniProt Q12809). Description: Inhibition of human ERG.
Series [5] is described as follows: Ratio of drug level in brain to plasma in iv dosed rat. Format: ADME, organism-based. To be noted: read-out: BPR. The gist of the method:
(§1)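 Rat plasma pharmacokinetics after intravenous (n = 4) or oral (n = 3) dosing. Brain-to-plasma ratio, Cmax, Tmax, half-life, Vdss and oral bioavailability were derived per route. Values are given as mean with standard deviation.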

Series [6] is described as follows: Tmax in po dosed rat. Format: ADME, organism-based. To be noted: in vivo. In short, it runs like this: as §1
The nature of series [7]: Half life in iv dosed rat. Format: ADME, organism-based. To be noted: in vivo. The gist of the method:
as §1

Series [8] in a line: Volume of distribution at steady state in iv dosed rat. To be noted: in vivo, read-out: Vdss. Format: ADME, organism-based. The gist of the method:
as §1

Series [9] in a line: Ratio of drug level in brain to plasma in po dosed rat. The series is classed as ADME, organism-based. To be noted: read-out: BPR. The gist of the method:
as §1

A short description of series [10]: Half life in po dosed rat. Format: ADME, organism-based. To be noted: in vivo. The gist of the method: as §1
Series [11] is described as follows: Oral bioavailability in rat. Particulars: in vivo. The series is classed as ADME, organism-based. The gist of the method: as §1
Series [12] is described as follows: Cmax in po dosed rat. The series is classed as ADME, organism-based. Details: route oral. To be noted: in vivo. The gist of the method: as §1

Structures are written as SMILES.

T1 sequence (O43497 whole entry): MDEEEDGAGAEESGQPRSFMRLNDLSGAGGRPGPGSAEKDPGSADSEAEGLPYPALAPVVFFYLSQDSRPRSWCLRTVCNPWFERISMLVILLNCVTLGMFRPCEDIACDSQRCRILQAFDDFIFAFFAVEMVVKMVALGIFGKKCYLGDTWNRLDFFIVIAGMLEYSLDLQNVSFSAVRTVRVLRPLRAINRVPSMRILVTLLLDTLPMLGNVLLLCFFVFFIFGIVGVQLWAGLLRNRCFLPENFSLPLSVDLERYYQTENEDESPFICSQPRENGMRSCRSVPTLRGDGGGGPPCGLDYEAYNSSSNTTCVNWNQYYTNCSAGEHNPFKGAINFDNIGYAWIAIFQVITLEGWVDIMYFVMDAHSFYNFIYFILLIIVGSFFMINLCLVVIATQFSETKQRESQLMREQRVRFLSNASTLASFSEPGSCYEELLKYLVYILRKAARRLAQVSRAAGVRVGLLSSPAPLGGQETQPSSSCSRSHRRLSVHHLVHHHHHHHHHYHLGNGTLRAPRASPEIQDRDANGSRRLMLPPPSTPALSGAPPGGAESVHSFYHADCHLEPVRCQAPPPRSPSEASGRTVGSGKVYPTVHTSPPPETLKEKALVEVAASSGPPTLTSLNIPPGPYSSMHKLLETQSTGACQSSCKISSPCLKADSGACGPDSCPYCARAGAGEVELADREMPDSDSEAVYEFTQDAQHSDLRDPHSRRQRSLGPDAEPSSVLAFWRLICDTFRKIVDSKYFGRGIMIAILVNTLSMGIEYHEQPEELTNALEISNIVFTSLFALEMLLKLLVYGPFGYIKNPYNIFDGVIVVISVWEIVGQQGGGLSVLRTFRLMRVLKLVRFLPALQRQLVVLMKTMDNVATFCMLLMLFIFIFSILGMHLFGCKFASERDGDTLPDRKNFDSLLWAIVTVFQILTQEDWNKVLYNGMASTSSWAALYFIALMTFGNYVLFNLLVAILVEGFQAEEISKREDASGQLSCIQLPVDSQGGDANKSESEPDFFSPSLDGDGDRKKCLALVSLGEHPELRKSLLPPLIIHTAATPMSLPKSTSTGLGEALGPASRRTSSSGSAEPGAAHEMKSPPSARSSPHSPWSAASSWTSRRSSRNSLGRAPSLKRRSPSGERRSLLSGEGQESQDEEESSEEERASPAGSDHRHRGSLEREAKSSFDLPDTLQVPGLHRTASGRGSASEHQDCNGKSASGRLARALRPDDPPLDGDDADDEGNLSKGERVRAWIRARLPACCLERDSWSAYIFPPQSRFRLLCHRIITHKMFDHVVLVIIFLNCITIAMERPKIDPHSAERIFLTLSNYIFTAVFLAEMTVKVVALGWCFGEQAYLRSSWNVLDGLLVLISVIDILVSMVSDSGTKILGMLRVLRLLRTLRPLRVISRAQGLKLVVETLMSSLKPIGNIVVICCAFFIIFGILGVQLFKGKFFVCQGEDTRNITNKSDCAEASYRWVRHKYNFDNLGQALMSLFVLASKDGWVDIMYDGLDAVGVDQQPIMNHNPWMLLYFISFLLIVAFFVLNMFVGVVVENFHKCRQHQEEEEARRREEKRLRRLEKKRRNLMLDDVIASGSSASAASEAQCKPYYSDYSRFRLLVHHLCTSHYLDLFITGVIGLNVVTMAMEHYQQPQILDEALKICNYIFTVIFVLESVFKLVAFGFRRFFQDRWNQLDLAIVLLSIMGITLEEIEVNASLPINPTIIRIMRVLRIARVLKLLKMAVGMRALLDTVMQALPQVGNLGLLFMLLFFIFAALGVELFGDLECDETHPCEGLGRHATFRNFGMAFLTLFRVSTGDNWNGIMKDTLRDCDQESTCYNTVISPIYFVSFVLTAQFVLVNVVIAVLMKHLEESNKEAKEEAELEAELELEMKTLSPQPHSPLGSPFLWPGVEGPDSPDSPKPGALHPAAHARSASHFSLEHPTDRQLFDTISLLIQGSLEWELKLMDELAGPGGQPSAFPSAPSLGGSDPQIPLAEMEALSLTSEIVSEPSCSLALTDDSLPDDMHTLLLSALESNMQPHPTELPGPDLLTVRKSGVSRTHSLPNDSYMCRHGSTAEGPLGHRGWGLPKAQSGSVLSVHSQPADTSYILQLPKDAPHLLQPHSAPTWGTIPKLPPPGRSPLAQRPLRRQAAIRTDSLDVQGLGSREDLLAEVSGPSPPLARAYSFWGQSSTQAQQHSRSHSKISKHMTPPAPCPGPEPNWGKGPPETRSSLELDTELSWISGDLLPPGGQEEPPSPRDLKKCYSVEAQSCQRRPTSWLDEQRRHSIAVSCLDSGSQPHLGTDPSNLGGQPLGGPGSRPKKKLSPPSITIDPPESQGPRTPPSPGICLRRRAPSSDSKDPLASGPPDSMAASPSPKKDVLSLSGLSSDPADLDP
Chain of Voltage-gated inwardly rectifying potassium channel KCNH2 (Q12809 whole entry): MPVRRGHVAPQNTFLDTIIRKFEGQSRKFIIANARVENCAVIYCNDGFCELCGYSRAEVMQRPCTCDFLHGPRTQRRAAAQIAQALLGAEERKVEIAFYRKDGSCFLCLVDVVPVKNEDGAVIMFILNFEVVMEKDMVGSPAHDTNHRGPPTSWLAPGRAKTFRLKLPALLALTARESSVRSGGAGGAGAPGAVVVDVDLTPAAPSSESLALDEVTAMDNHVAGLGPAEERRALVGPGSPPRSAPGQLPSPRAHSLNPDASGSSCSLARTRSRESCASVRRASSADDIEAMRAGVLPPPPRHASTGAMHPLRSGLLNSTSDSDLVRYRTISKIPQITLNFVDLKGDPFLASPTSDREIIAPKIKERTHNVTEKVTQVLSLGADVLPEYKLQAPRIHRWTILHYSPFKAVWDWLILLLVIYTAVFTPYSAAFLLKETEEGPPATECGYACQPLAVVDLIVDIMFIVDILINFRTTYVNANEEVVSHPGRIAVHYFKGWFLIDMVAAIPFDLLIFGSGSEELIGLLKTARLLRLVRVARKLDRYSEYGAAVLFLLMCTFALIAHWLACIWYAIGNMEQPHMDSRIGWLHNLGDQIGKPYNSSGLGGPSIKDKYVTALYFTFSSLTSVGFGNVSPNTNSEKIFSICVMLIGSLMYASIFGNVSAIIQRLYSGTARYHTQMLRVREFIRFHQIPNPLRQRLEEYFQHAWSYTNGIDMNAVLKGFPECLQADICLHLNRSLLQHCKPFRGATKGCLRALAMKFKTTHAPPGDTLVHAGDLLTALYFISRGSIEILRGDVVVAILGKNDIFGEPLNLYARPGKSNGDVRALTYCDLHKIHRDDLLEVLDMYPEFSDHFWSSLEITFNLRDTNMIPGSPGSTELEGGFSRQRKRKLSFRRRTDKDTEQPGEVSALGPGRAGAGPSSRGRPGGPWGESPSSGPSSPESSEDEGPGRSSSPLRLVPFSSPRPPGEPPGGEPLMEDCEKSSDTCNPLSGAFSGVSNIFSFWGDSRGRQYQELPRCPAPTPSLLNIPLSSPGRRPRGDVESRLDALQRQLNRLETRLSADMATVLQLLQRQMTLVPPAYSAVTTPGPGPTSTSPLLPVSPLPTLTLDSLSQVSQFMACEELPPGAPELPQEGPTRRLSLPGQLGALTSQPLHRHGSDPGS

As to `Cc1ccccc1NC(=O)CN1CCCN(Cc2nc3ccccc3[nH]2)CC1`, the inhibition (commonly the drop in the measured response relative to a control, in per cent) in series [1] came out at 51.8%.

For the compound `CCc1cccc(CC)c1NC(=O)CN1CCCN(Cc2nc3ccccc3[nH]2)CC1`, in series [1], the inhibition turned out to be 57.4%. Moreover, the IC50 (in general, the concentration that inhibits the measured activity by half) in series [2] stood at 2080 nM.

As to `O=C(CNc1ccc(Cl)cc1)N1CCCN(Cc2nc3ccccc3[nH]2)CC1`, in series [1], the inhibition stood at 36.9%.

Regarding `O=C(CNc1ccc(C(F)(F)F)cc1)N1CCCN(Cc2nc3ccccc3[nH]2)CC1`, the inhibition in series [1] turned out to be 28.2%.

Regarding `O=C(CN1CCCN(Cc2nc3ccccc3[nH]2)CC1)Nc1cccc(C(F)(F)F)c1`, the inhibition in series [1] was found to be 60.1%.

In the case of `O=C(CNc1ccccc1Cl)N1CCCN(Cc2nc3ccccc3[nH]2)CC1`, the inhibition in series [1] stood at 32.2%.

Regarding `O=C(CNc1cccc(C(F)(F)F)c1)N1CCCN(Cc2nc3ccccc3[nH]2)CC1`, the inhibition in series [1] came to 27.3%.

Take `CCc1cccc(CC)c1NCC(=O)N1CCCN(Cc2nc3ccccc3[nH]2)CC1`: the inhibition in series [1] was 62.4%. The concentration for half-maximal inhibition (IC50) in series [2] was found to be 4000 nM.

Turning to `Cc1ccc(NC(=O)CN2CCCN(Cc3nc4ccccc4[nH]3)CC2)c(C)c1`, in series [1], the inhibition worked out at 47.6%.

With `COc1cccc(NCC(=O)N2CCCN(Cc3nc4ccccc4[nH]3)CC2)c1`, the inhibition in series [1] is 1.54%.

`O=C(CN1CCCN(Cc2nc3ccccc3[nH]2)CC1)Nc1ccc(F)cc1`: the inhibition in series [1] is 46.6%.

For `COc1cccc(NC(=O)CN2CCCN(Cc3nc4ccccc4[nH]3)CC2)c1`, the inhibition in series [1] was 46.1%.

Turning to `O=C(CNc1cccc(Cl)c1)N1CCCN(Cc2nc3ccccc3[nH]2)CC1`, the inhibition in [1] was determined as 40.9%.

For the compound `O=C(CN1CCCN(Cc2nc3ccccc3[nH]2)CC1)Nc1ccccc1F`, the inhibition in series [1] came to 32.4%.

Turning to `Cc1ccc(NCC(=O)N2CCCN(Cc3nc4ccccc4[nH]3)CC2)c(C)c1`, the inhibition in series [1] was 21.1%.

Consider `O=C(CNc1ccccc1F)N1CCCN(Cc2nc3ccccc3[nH]2)CC1`, for which, in series [1], the inhibition was determined as 22.3%.

Take `O=C(CN1CCCN(Cc2nc3ccccc3[nH]2)CC1)Nc1ccccc1C(F)(F)F`: in [1], the inhibition amounted to 41.7%.

As for `Cc1ccc(NC(=O)CN2CCCN(Cc3nc4ccccc4[nH]3)CC2)cc1C`, in [1], the inhibition is 56.2%. In addition, the IC50 in [2] is 2390 nM.

For the compound `COCC(=O)O[C@]1(CCN(C)CCCc2nc3ccccc3[nH]2)CCc2cc(F)ccc2[C@@H]1C(C)C` [MIBEFRADIL], the IC50 in series [3] turned out to be 1340 nM.

For `COc1ccc(NC(=O)CN2CCCN(Cc3nc4ccccc4[nH]3)CC2)cc1`, in [1], the inhibition was 32.4%.

For `Cc1cccc(C)c1NC(=O)CN1CCCN(Cc2nc3ccccc3[nH]2)CC1`, in series [1], the inhibition amounted to 39.8%.

For `O=C(CNc1ccccc1C(F)(F)F)N1CCCN(Cc2nc3ccccc3[nH]2)CC1`, the inhibition in series [1] came to 66%. In addition, the concentration for half-maximal inhibition (IC50) in series [4] stood at 1320 nM; in series [2], 3170 nM.

Consider `O=C(CN1CCCN(Cc2nc3ccccc3[nH]2)CC1)Nc1cccc(F)c1`, for which the inhibition in series [1] is 46.4%.

On to `COc1ccccc1NC(=O)CN1CCCN(Cc2nc3ccccc3[nH]2)CC1`, for which the inhibition in series [1] worked out at 59.1%. Moreover, the IC50 in series [2] came to 12600 nM.

Regarding `Cc1ccc(NC(=O)CN2CCCN(Cc3nc4ccccc4[nH]3)CC2)cc1`, the inhibition in [1] came to 44.8%.

Turning to `O=C(CN1CCCN(Cc2nc3ccccc3[nH]2)CC1)Nc1ccccc1Cl`, the inhibition in series [1] was found to be 56.8%. Further, the concentration for half-maximal inhibition (IC50) in series [2] came to 1470 nM.

Consider `Cc1cccc(C)c1NCC(=O)N1CCCN(Cc2nc3ccccc3[nH]2)CC1`, for which the inhibition in series [1] turned out to be 29.5%.

With `COc1ccccc1NCC(=O)N1CCCN(Cc2nc3ccccc3[nH]2)CC1`, the inhibition in series [1] stood at 8.29%.

For the compound `Cc1cccc(NCC(=O)N2CCCN(Cc3nc4ccccc4[nH]3)CC2)c1`, in series [1], the inhibition stood at 8.48%.

`O=C(CN1CCCN(Cc2nc3ccccc3[nH]2)CC1)Nc1cccc(Cl)c1`: the inhibition in series [1] was found to be 41.7%.

In the case of `O=C(CN1CCCN(Cc2nc3ccccc3[nH]2)CC1)Nc1ccc(C(F)(F)F)cc1`, the results for the IC50 in series [3], in [4] and in [2] were 28700 nM, 4970 nM and 1230 nM, respectively. Moreover, the figures for the Kp in [5] and in series [9] were 0.438 and 0.105, respectively. Also, the time of peak concentration (Tmax) (as a rule, the time at which the peak concentration occurs) in series [6] was 2 h. Further, the half-life (commonly how long it takes for the measured level to halve) came to 5.67 h in [7] and 4.34 h in [10]. The inhibition in series [1] turned out to be 60.7%. For the same compound, in series [8], the Vd was 2.33 L/kg. In [11], the bioavailability – broadly, dose-corrected exposure relative to a reference, in per cent – amounted to 43.4%. The peak concentration (Cmax) (as a rule, the maximum level reached in the sampled fluid or tissue) in series [12] is 2280 ng/mL.

Take `O=C(CN1CCCN(Cc2nc3ccccc3[nH]2)CC1)Nc1ccc(Cl)cc1`: in series [1], the inhibition came out at 51.3%.

Turning to `O=C(CNc1cccc(F)c1)N1CCCN(Cc2nc3ccccc3[nH]2)CC1`, the inhibition in series [1] worked out at 7.52%.

As to `Cc1ccc(NCC(=O)N2CCCN(Cc3nc4ccccc4[nH]3)CC2)cc1C`, in series [1], the inhibition was found to be 16.5%.

With `Cc1cccc(NC(=O)CN2CCCN(Cc3nc4ccccc4[nH]3)CC2)c1`, in series [1], the inhibition was found to be 54.8%.

Regarding `COc1ccc(NCC(=O)N2CCCN(Cc3nc4ccccc4[nH]3)CC2)cc1`, the inhibition in [1] came out at 0.92%.

For `O=C(CNc1ccc(F)cc1)N1CCCN(Cc2nc3ccccc3[nH]2)CC1`, the inhibition in series [1] turned out to be 12.8%.

In the case of `Cc1ccccc1NCC(=O)N1CCCN(Cc2nc3ccccc3[nH]2)CC1`, the inhibition in series [1] was determined as 7.04%.

Consider `Cc1ccc(NCC(=O)N2CCCN(Cc3nc4ccccc4[nH]3)CC2)cc1`, for which the inhibition in series [1] turned out to be 16.4%.

(Values after ChEMBL document CHEMBL1158564, “Synthesis and biological evaluation of 1,4-diazepane derivatives as T-type calcium channel blockers” (Bioorg Med Chem Lett, 2010).)
